IC50, Ki and Bound data for ten compounds are collected here from ChEMBL document CHEMBL1134694, “Discovery of macrocyclic hydroxamic acids containing biphenylmethyl derivatives at P1', a series of selective TNF-alpha converting enzyme inhibitors with potent cellular activity in the inhibition of TNF-alpha release” (J Med Chem, 2001).

The species named for assay [1] is Homo sapiens. The experiment in a line: Inhibition of TNF-alpha release in LPS-stimulated human whole blood assay(WBA). Format: functional, organism-based. Put shortly: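 Human whole blood stimulated with LPS; inhibition of TNF-alpha release measured in blood from three separate donors.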
The target of the next assay is Stromelysin-1 (Homo sapiens, UniProt P08254). Nature of the assay: Inhibition of matrix metalloprotease-3.
In another assay the target is T1, Matrilysin (Homo sapiens, UniProt P09237).
T1 sequence (P09237 whole entry): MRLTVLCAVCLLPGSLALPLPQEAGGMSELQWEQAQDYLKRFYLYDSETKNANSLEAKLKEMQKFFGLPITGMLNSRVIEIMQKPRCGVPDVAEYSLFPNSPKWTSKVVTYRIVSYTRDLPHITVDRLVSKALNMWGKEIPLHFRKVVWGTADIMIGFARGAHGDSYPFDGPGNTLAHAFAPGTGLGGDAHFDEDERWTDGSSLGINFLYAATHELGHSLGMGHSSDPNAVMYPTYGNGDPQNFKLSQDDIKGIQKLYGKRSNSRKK
Nature of the assay: Inhibition of matrix metalloprotease-7.

Another assay deals with Neutrophil collagenase (Homo sapiens, UniProt P22894). Nature of the assay: Inhibition of matrix metalloprotease-8.
Sequence of Neutrophil collagenase (P22894 whole entry): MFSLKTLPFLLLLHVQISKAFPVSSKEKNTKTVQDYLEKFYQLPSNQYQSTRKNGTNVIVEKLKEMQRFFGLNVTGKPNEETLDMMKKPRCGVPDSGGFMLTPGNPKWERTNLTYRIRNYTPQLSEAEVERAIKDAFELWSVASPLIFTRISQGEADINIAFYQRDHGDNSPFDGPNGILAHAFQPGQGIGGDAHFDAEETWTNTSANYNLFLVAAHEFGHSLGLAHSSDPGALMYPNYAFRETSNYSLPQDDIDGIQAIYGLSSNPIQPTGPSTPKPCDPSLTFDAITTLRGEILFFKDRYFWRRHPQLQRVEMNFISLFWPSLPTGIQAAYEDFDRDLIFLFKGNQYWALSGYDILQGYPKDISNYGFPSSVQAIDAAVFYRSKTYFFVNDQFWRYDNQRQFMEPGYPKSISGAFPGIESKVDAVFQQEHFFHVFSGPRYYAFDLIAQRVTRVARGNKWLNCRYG
Another assay deals with Collagenase 3 (Homo sapiens, UniProt P45452). The experiment in a line: Inhibition of matrix metalloprotease-13.
The next assay deals with Stromelysin-2 (Homo sapiens, UniProt P09238). The experiment in a line: Inhibition of matrix metalloprotease-10.
Sequence of Stromelysin-2 (P09238 whole entry): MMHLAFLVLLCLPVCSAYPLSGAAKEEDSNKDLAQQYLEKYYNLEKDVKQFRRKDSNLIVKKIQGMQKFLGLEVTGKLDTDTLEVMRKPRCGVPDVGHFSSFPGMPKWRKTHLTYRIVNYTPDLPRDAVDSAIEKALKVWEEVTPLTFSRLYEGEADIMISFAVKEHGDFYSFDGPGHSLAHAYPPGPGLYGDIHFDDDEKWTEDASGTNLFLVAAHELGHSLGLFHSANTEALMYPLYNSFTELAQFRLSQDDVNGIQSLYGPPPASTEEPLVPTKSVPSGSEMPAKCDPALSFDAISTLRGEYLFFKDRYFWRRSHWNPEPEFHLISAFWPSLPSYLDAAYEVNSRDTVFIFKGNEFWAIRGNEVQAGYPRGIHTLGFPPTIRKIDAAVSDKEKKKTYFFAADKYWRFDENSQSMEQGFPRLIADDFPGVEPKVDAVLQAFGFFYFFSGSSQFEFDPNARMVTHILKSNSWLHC
For assay [2], the target named is Matrix metalloproteinase-14 (Homo sapiens, UniProt P50281). Nature of the assay: Inhibition of matrix metalloprotease-14.
Assay [3] deals with Matrix metalloproteinase-15 (Homo sapiens, UniProt P51511). The experiment in a line: Inhibition of matrix metalloprotease-15.
Sequence of Matrix metalloproteinase-15 (P51511 whole entry): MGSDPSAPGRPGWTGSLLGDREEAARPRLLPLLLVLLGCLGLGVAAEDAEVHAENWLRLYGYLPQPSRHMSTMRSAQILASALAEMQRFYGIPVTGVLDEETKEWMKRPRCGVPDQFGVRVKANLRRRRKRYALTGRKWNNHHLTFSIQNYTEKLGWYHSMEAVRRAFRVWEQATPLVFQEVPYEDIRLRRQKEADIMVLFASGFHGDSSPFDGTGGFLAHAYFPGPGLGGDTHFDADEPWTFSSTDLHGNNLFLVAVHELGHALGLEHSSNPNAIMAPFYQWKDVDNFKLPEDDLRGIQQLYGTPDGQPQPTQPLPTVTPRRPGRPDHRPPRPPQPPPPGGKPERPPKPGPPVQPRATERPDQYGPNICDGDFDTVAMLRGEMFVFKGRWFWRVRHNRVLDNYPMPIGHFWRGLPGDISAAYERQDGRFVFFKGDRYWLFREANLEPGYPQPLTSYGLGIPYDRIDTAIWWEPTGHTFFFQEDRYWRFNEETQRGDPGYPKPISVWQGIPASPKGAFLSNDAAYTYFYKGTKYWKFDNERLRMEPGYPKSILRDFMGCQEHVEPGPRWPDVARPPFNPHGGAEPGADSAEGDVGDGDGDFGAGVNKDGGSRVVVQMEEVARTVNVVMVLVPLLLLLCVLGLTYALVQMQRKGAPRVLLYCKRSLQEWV
Assay [4] concerns the target Matrix metalloproteinase-16 (Homo sapiens, UniProt P51512). Nature of the assay: Inhibition of matrix metalloprotease-16.
Assay [5] concerns the target T2, Interstitial collagenase (Homo sapiens, UniProt P03956).
T2 sequence (P03956 whole entry): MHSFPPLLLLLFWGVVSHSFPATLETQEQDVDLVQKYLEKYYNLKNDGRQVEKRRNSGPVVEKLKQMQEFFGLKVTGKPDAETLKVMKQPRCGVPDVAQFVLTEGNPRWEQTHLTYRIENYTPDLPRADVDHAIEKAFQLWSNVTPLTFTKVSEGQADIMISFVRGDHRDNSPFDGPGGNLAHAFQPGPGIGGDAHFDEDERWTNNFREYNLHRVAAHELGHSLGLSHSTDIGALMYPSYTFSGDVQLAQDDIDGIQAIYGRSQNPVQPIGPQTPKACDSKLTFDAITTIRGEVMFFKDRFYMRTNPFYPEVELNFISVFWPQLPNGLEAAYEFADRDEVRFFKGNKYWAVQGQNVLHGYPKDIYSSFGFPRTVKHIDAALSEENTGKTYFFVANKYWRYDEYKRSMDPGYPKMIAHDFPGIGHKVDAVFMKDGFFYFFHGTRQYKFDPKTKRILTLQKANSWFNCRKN
Nature of the assay: Inhibition of matrix metalloprotease-1.

In assay [6] the target is Macrophage metalloelastase (Homo sapiens, UniProt P39900). The experiment in a line: Inhibition of matrix metalloprotease-12.
Sequence of Macrophage metalloelastase (P39900 whole entry): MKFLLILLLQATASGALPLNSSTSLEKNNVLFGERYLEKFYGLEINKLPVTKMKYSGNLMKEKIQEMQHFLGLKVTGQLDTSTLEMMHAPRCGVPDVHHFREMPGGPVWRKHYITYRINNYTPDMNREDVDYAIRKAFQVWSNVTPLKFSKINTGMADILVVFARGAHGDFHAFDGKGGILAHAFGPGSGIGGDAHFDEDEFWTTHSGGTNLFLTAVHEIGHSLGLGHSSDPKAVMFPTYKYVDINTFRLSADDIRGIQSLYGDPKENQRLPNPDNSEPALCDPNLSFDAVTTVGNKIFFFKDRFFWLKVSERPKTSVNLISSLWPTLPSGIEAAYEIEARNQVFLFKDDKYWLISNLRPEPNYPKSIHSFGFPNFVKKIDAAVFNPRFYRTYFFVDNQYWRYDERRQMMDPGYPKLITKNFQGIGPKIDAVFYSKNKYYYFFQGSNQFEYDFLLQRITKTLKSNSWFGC
The target of assay [7] is Matrix metalloproteinase-9 (Homo sapiens, UniProt P14780). The experiment in a line: Inhibition of human matrix metalloprotease-9.
Sequence of Matrix metalloproteinase-9 (P14780 whole entry, the tested form may be a part): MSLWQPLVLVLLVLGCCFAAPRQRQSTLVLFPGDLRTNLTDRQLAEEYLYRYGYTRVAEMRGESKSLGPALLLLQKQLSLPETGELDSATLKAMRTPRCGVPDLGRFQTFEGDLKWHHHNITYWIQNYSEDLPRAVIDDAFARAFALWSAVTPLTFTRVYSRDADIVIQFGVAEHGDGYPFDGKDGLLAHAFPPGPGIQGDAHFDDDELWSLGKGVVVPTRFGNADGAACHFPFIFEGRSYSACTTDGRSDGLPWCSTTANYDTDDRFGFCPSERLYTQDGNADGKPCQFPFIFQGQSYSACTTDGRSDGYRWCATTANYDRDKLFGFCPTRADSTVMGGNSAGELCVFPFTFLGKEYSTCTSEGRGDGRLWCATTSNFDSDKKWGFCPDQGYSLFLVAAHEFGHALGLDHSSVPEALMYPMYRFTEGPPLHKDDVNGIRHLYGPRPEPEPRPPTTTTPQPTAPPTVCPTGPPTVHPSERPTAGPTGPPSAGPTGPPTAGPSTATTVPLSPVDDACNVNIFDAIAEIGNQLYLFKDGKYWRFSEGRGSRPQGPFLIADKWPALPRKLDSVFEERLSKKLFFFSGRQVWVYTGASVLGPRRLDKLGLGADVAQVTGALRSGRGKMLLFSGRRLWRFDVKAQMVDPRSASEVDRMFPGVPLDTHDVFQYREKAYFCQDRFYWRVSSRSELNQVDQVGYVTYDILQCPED
For assay [8], the target named is Disintegrin and metalloproteinase domain-containing protein 17 (Sus scrofa, UniProt O77636).
Sequence of Disintegrin and metalloproteinase domain-containing protein 17 (O77636 whole entry, the tested form may be a part): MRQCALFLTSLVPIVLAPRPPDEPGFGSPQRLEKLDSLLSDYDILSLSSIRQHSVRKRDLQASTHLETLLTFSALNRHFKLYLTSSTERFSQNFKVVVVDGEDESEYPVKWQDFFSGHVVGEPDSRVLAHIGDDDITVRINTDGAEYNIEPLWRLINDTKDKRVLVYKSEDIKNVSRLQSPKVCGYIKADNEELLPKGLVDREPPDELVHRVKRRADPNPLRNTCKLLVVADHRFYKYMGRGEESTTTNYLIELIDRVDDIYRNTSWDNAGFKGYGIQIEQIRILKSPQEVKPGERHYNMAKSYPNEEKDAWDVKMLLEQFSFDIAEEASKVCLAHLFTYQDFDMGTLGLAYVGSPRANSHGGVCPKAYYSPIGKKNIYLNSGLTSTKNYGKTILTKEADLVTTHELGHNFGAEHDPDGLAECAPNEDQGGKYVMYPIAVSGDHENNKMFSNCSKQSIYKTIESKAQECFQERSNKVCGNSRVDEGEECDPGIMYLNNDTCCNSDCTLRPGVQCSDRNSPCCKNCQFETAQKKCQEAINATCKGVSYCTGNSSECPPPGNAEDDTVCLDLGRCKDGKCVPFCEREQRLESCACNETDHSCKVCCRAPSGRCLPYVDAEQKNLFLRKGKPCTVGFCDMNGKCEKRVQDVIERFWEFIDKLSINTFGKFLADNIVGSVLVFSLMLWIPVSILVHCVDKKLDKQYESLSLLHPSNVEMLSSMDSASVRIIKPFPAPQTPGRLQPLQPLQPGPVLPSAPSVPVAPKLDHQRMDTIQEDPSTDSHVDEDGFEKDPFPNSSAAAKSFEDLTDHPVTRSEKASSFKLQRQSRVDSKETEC
The target of assay [9] is 72 kDa type IV collagenase (Homo sapiens, UniProt P08253).
Sequence of 72 kDa type IV collagenase (P08253 whole entry): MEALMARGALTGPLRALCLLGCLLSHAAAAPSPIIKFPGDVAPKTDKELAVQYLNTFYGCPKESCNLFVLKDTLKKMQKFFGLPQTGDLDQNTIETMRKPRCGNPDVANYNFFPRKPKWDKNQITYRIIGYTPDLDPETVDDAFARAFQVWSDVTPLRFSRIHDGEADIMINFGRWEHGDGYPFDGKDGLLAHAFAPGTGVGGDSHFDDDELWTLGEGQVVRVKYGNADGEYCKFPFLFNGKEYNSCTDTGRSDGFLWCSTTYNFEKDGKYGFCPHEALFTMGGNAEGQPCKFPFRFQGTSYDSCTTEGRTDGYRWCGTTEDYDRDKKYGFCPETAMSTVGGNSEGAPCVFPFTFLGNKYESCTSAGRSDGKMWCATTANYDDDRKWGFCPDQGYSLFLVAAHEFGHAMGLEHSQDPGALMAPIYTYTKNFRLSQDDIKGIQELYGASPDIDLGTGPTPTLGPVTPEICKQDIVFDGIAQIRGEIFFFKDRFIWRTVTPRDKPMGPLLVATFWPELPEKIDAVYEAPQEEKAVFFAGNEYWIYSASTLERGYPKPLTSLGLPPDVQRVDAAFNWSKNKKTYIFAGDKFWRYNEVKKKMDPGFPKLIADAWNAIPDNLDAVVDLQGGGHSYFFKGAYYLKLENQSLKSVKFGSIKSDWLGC
For assay [10], the species on record is Homo sapiens. The experiment in a line: Binding affinity against human serum protein. Format: functional. The procedure, abridged:
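Binding to human serum proteins, reported as the mean percentage of compound bound across three determinations.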

The target of assay [11] is T2, Interstitial collagenase. The experiment in a line: Inhibition of human matrix metalloprotease-1.

Sequence of Matrix metalloproteinase-16 (P51512 whole entry): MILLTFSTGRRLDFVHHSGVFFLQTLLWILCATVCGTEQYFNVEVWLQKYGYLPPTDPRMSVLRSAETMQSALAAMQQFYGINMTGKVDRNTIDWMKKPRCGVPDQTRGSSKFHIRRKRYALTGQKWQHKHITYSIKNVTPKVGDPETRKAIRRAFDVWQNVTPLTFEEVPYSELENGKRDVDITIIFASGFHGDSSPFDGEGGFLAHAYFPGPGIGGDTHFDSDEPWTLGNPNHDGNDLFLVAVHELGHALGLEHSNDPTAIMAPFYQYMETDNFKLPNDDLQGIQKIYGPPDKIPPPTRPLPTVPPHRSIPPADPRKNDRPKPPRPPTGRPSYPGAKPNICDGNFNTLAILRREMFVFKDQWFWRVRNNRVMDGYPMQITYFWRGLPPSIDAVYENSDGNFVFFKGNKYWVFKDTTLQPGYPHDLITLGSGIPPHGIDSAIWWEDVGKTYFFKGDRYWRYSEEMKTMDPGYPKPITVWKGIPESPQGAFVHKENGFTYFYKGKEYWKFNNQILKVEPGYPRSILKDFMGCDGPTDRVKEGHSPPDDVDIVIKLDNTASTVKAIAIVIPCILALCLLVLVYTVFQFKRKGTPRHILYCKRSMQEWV

The IC50 is the concentration needed to halve the response being measured. High values mean weaker potency, low ones greater potency. In general, Ki refers to a dissociation constant, usually derived from enzyme kinetics or from competition with a known ligand. The low end stands for tighter binding, the high end for weaker binding. In the assay filed under Homo sapiens [1], `NC(=O)CNC(=O)[C@@H]1CCCCNC(=O)OCCC[C@H](C(=O)NO)[C@@H](Cc2ccc(-c3ccccc3C(F)(F)F)cc2)C(=O)N1` returned an IC50 of 180 nM. Besides, the Ki was greater than 2000 nM at Stromelysin-1; 1340 nM on Matrilysin; 428 nM on Neutrophil collagenase; 442 nM on Collagenase 3; greater than 2000 nM at Stromelysin-2; greater than 2000 nM in assay [2]. The Ki in [3] is greater than 2000 nM; in assay [4] it was greater than 2000 nM; on Interstitial collagenase [5], greater than 2000 nM; in [6], greater than 2000 nM; in [7] it was greater than 2000 nM; in assay [8] it was 1.5 nM. In addition, in [9], the Ki was determined as 1870 nM.

Turning to `CS(=O)(=O)c1ccccc1-c1ccc(C[C@H]2C(=O)N[C@H](C(=O)NCC(=O)N3CCOCC3)CCCCNC(=O)OCCC[C@@H]2C(=O)NO)cc1`, half-maximal inhibition in the assay listed under Homo sapiens [1] (IC50) required 410 nM. The Ki at Interstitial collagenase [5] is greater than 2000 nM; in [7], greater than 2000 nM; in [8] it was 6.5 nM; in assay [9], greater than 2000 nM. The same compound gave a Bound in the assay filed under Homo sapiens [10] of 5%.

On to `O=C1NCCCC[C@@H](C(=O)NCC(=O)N2CCNCC2)NC(=O)[C@H](Cc2ccc(-c3ccccc3C(F)(F)F)cc2)[C@@H](C(=O)NO)CCCO1`, for which, in the assay filed under Homo sapiens [1], inhibition was half-maximal at 60 nM (IC50). The Ki was 582 nM on Stromelysin-1; 177 nM at Matrilysin; 672 nM at Neutrophil collagenase; 50 nM at Collagenase 3; greater than 2000 nM on Stromelysin-2; greater than 2000 nM in assay [2]. Also, the Ki in assay [3] is greater than 2000 nM; in assay [4], greater than 2000 nM; on Interstitial collagenase [5], greater than 2000 nM; in assay [6], 390 nM; in [7], 1790 nM; in [8] it was 1.7 nM. This compound displayed a Ki in assay [9] of 700 nM. In addition, the Bound in the assay listed under Homo sapiens [10] amounted to 36%.

Compound `CC(C)C[C@H]1C(=O)N[C@H](C(=O)NCC(=O)N2CCOCC2)CCCCNC(=O)OCCC[C@@H]1C(=O)NO` showed a Bound in the assay listed under Homo sapiens [10] of 1%.

`O=C1NCCCC[C@@H](C(=O)NCC(=O)N2CCOCC2)NC(=O)[C@H](Cc2ccc(-c3c(F)cccc3F)cc2)[C@@H](C(=O)NO)CCCO1` came in with an IC50 in the assay listed under Homo sapiens [1] of 3700 nM. The inhibitory constant (Ki) was greater than 2000 nM on Interstitial collagenase [11], 21 nM in assay [7], 6.3 nM in assay [8] and 0.64 nM in [9]. In the assay filed under Homo sapiens [10], the Bound turned out to be 25%.

Compound `CNC(=O)CNC(=O)[C@@H]1CCCCNC(=O)OCCC[C@H](C(=O)NO)[C@@H](Cc2ccc(-c3ccccc3C(F)(F)F)cc2)C(=O)N1` showed an IC50 in the assay listed under Homo sapiens [1] of 380 nM. For the same compound, the Ki is greater than 2000 nM at Interstitial collagenase [5], 1170 nM in assay [7], 3.8 nM in [8] and 450 nM in assay [9]. In the assay listed under Homo sapiens [10], this compound yielded a Bound of 33%.

With `O=C1NCCCC[C@@H](C(=O)NCC(=O)N2CCNCC2)NC(=O)[C@H](Cc2ccc(-c3cccc(C(F)(F)F)c3)cc2)[C@@H](C(=O)NO)CCCO1`, the IC50 in the assay listed under Homo sapiens [1] was determined as 120 nM. The Ki was greater than 2000 nM on Interstitial collagenase [5], 91 nM in assay [7], 3.7 nM in assay [8] and 11 nM in assay [9]. Moreover, in the assay filed under Homo sapiens [10], the Bound was 29%.

`O=C1NCCCC[C@@H](C(=O)NCC(=O)N2CCNCC2)NC(=O)[C@H](Cc2ccc(-c3cc(C(F)(F)F)cc(C(F)(F)F)c3)cc2)[C@@H](C(=O)NO)CCCO1` came in with an IC50 in the assay filed under Homo sapiens [1] of 180 nM. The Ki was greater than 2000 nM on Stromelysin-1; greater than 2000 nM on Matrilysin; 272 nM on Neutrophil collagenase; greater than 2000 nM at Collagenase 3; greater than 2000 nM on Stromelysin-2; greater than 2000 nM in assay [2]. The inhibition constant Ki in assay [3] is greater than 2000 nM; in assay [4], greater than 2000 nM; at Interstitial collagenase [5] it was greater than 2000 nM; in [6], 35 nM; in assay [7] it was greater than 2000 nM; in assay [8], 4.6 nM. Further, in assay [9], the Ki is greater than 2000 nM. Moreover, the Bound in the assay filed under Homo sapiens [10] is 71%.

On to `O=C1NCCCC[C@@H](C(=O)NCC(=O)N2CCOCC2)NC(=O)[C@H](Cc2ccc(-c3cc(Cl)cc(Cl)c3)cc2)[C@@H](C(=O)NO)CCCO1`, for which the IC50 in the assay filed under Homo sapiens [1] amounted to 227 nM. The Ki is greater than 2000 nM at Interstitial collagenase [5], 183 nM in [7], 2.8 nM in assay [8] and 50 nM in assay [9]. Further, in the assay filed under Homo sapiens [10], the Bound was 83%.

The compound `O=C1NCCCC[C@@H](C(=O)NCC(=O)N2CCOCC2)NC(=O)[C@H](Cc2ccc(-c3ccccc3C(F)(F)F)cc2)[C@@H](C(=O)NO)CCCO1` yielded an IC50 in the assay listed under Homo sapiens [1] of 70 nM. In addition, the Ki on Stromelysin-1 is greater than 2000 nM; at Matrilysin, 834 nM; on Neutrophil collagenase, 126 nM; on Collagenase 3 it was 653 nM; at Stromelysin-2, greater than 2000 nM; in [2], greater than 2000 nM. Also, the Ki is greater than 2000 nM in assay [3]; greater than 2000 nM in [4]; greater than 2000 nM at Interstitial collagenase [5]; greater than 2000 nM in assay [6]; greater than 2000 nM in [7]; 2.8 nM in assay [8]. The Ki in [9] is greater than 2000 nM. In the assay filed under Homo sapiens [10], the Bound worked out at 55%.
